Reference: ChEMBL document CHEMBL1124668, “Solid-phase synthesis of 16 potent (selective and nonselective) in vivo antagonists of oxytocin” (J Med Chem, 1989)
Starred links: 1 amine or outer side, 2 acyl side, 3 side chain; linkers in the order of their positions; H or OH if unused. Positions of bridges follow the written chain, without caps; N, C: chain ends. Non-standard residues stand in square brackets, D forms with d. Residues, ends and D or L forms follow the SMILES beside them. X1 = O=C(CC1(S[*:2])CCCCC1)[*:1]; Orn = NCCC[C@H](N)C(=O)O

Tests used:
Rattus norvegicus [1] = assay: Antidiuretic activity in rats as intravenous dose required for reduction of 2x agonist response to equal 1x effect in estrogen pretreated rats; Weak partial agonist/antagonist; format: functional; details: Urine
Rattus norvegicus [2] = assay: (§1) In vivo antidiuretic activity as intravenous antagonist dose in estrogen pretreated rats; Weak partial agonist/antagonist; format: functional, organism-based; details: Urine
Rattus norvegicus [3] = assay: Antidiuretic activity in rats as intravenous dose required for reduction of 2x agonist response to equal 1x effect in hydrated rats under ethanol anesthesia; Weak partial agonist/antagonist
Rattus norvegicus [4] = assay: Antivasopressor activity in vivo in phenoxybenzamine pre-treated rats.; format: functional
In short: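 Rats pretreated with phenoxybenzamine, under urethane anesthesia; antagonist given iv; agonist USP Posterior Pituitary Reference Standard; read-out is pressor response. Effective dose (nmol/kg) is the dose that cuts the response to 2X units of agonist to that of 1X unit, interpolated semilogarithmically from bracketing doses. pA2 assumes a 67 mL/kg distribution volume. SEM is given where there are ≥4 independent estimates.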

Rattus norvegicus [5] = assay: In vivo inhibition of estrogen induced changes in interuterine pressure in rats.; format: functional
In short: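 Rats pretreated with estrogen, under urethane anesthesia; antagonist given iv; read-out is change in integrated intrauterine pressure; agonist synthetic oxytocin. Effective dose (nmol/kg) is the dose that cuts the response to 2X units of agonist to the response to 1X unit, interpolated on a semilog scale from doses above and below it. pA2 is derived assuming a 67 mL/kg distribution volume.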

Rattus norvegicus [6] = species: Rattus norvegicus; assay: Antidiuretic activity in rat; format: functional, Urine
Rattus norvegicus [7] = assay: Antidiuretic activity in rats as intravenous dose required for reduction of 2x agonist response to equal 1x effect in estrogen pretreated rats; weak partial agonist/antagonist; format: functional, Urine
Rattus norvegicus [8] = assay: as §1; format: functional, Urine
Rattus norvegicus [9] = assay: In vivo antidiuretic activity as intravenous antagonist dose in estrogen pretreated rats; format: functional, Urine
Rattus norvegicus [10] = species: Rattus norvegicus; assay: Antidiuretic activity in rats; format: functional, Urine

Compound	ED (Rattus norvegicus [4]) [nM/kg]	ED (Rattus norvegicus [5]) [nM/kg]	Activity (Rattus norvegicus [6]) [mg]	further results
CC[C@H](C)[C@H]1NC(=O)[C@@H](Cc2ccc(OC)cc2)NC(=O)CC2(CCCCC2)SSC[C@H](C(=O)N2CCC[C@H]2C(=O)N[C@@H](CCCN)C(=O)N[C@H](C)C(N)=O)NC(=O)[C@@H](CC(N)=O)NC(=O)[C@H]([C@H](C)O)NC1=O	–	–	–	ED (Rattus norvegicus [1]): Partial agonist
CC[C@H](C)[C@H]1NC(=O)[C@@H](Cc2ccc(OC)cc2)NC(=O)CC2(CCCCC2)SSC[C@H](C(=O)N2CCC[C@H]2C(=O)N[C@@H](CCCN)C(=O)N[C@H](CCCN=C(N)N)C(N)=O)NC(=O)[C@@H](CC(N)=O)NC(=O)[C@H]([C@H](C)O)NC1=O	–	–	–	Activity (Rattus norvegicus [2]): Partial agonist
CC[C@H](C)[C@@H]1NC(=O)[C@H](Cc2ccc(OC)cc2)NC(=O)CC2(CCCCC2)SSC[C@@H](C(=O)N2CCC[C@H]2C(=O)N[C@@H](CCCN)C(N)=O)NC(=O)[C@H](CC(N)=O)NC(=O)[C@H]([C@@H](C)O)NC1=O (Y(Me)ITNCP[Orn]-NH2; linker N-5 via X1)	7.3	1.7	–	ED (Rattus norvegicus [3]): ~100 nM/kg
CC[C@H](C)[C@@H]1NC(=O)[C@H](Cc2ccc(OC)cc2)NC(=O)CC2(CCCCC2)SSC[C@@H](C(=O)N2CCC[C@H]2C(=O)N[C@@H](CCCN)C(=O)O)NC(=O)[C@H](CC(N)=O)NC(=O)[C@H]([C@@H](C)O)NC1=O (Y(Me)ITNCP[Orn]-OH; linker N-5 via X1)	23	1.3	–	ED (Rattus norvegicus [3]): ~300 nM/kg
CC[C@H](C)[C@@H]1NC(=O)[C@H](Cc2ccc(OC)cc2)NC(=O)CC2(CCCCC2)SSC[C@@H](C(=O)N2CCC[C@H]2C(=O)N[C@@H](CCCN)C(=O)NCC(N)=O)NC(=O)[C@H](CC(N)=O)NC(=O)[C@H]([C@@H](C)O)NC1=O (Y(Me)ITNCP[Orn]G-NH2; linker N-5 via X1)	9.9	2	0.01	ED (Rattus norvegicus [7]): ~330 nM/kg
CC[C@H](C)[C@@H]1NC(=O)[C@H](Cc2ccc(OC)cc2)NC(=O)CC2(CCCCC2)SSC[C@@H](C(=O)N2CCC[C@H]2C(=O)N[C@@H](CCCN)C(=O)N[C@@H](CC(C)C)C(N)=O)NC(=O)[C@H](CC(N)=O)NC(=O)[C@H]([C@@H](C)O)NC1=O (Y(Me)ITNCP[Orn]L-NH2; linker N-5 via X1)	27	1.8	–	Activity (Rattus norvegicus [8]): 0.029 mg
CC[C@H](C)[C@@H]1NC(=O)[C@H](Cc2ccc(OC)cc2)NC(=O)CC2(CCCCC2)SSC[C@@H](C(=O)N2CCC[C@H]2C(=O)N[C@@H](CCCN)C(=O)N[C@@H](Cc2ccc(O)cc2)C(N)=O)NC(=O)[C@H](CC(N)=O)NC(=O)[C@H]([C@@H](C)O)NC1=O (Y(Me)ITNCP[Orn]Y-NH2; linker N-5 via X1)	6.6	1	–	Activity (Rattus norvegicus [9]): 0.015 mg
CC[C@H](C)[C@@H]1NC(=O)C(Cc2ccc(OC)cc2)NC(=O)CC2(CCCCC2)SSC[C@@H](C(=O)N2CCC[C@H]2C(=O)N[C@@H](CCCN=C(N)N)C(=O)NCC(N)=O)NC(=O)[C@H](CC(N)=O)NC(=O)[C@H](CCC(N)=O)NC1=O (stereo in doubt)	0.64	1.1	–	Activity (Rattus norvegicus [10]): ~0.03 mg
CC[C@H](C)[C@@H]1NC(=O)C(Cc2ccc(OC)cc2)NC(=O)CC(C)(C)SSC[C@@H](C(=O)N2CCC[C@H]2C(=O)N[C@@H](CCCN=C(N)N)C(=O)NCC(N)=O)NC(=O)[C@H](CC(N)=O)NC(=O)[C@H](C(C)C)NC1=O (stereo in doubt)	0.23	1.9	1.6	–
CC[C@H](C)[C@@H]1NC(=O)C(Cc2ccc(OC)cc2)NC(=O)CC(C)(C)SSC[C@@H](C(=O)N2CCC[C@H]2C(=O)N[C@@H](CCCN=C(N)N)C(=O)NCC(N)=O)NC(=O)[C@H](CC(N)=O)NC(=O)[C@H](CCC(N)=O)NC1=O (stereo in doubt)	0.25	2.2	~1.6	–
CC[C@H](C)[C@@H]1NC(=O)C(Cc2ccc(OC)cc2)NC(=O)CC2(CCCCC2)SSC[C@@H](C(=O)N2CCC[C@H]2C(=O)N[C@@H](CCCCN)C(=O)NCC(N)=O)NC(=O)[C@H](CC(N)=O)NC(=O)[C@H](CCC(N)=O)NC1=O (stereo in doubt)	1.5	4.6	~0.003	–
